Experimental data reported in ChEMBL document CHEMBL4145466, “Design, synthesis, and biological evaluation of novel combretastatin A-4 thio derivatives as microtubule targeting agents” (Eur J Med Chem, 2018).
The source made the active and inactive calls. The rule behind the calls is not given here.

Legend:
HeLa [1] = assay: Cytotoxicity against human HeLa cells after 48 hrs by MTT assay; type: functional, cell-based
Outline: (§1)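 Cells in DMEM with 10% FBS were plated at 2 × 10^4 per well and left overnight, then treated for 48 h at 0.6–20 µM (six concentrations) from 10 mM DMSO stocks. MTT was added for 2 h, and formazan was dissolved in DMSO and read at 570 nm. Viability was expressed as % of control, with IC50 taken from dose-response curves. Results are mean ± SD of three independent experiments.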

[2] = Cytotoxicity against human CCD39Lu cells after 48 hrs by MTT assay; type: cell-based; outline: as §1
HaCaT [3] = assay: Induction of apoptosis in human HaCaT cells assessed as increase in histone-associated DNA fragments in mononucleosomes at 0.1 uM after 24 hrs by ELISA; type: cell-based
Outline: (§2)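 HaCaT cells (2 × 10^4), grown in DMEM with 10% FBS, penicillin/streptomycin and 2 mM L-glutamine, exposed to compound (DMSO stock) for 24 h. Cells lysed, supernatant taken after centrifugation and incubated 2 h on a streptavidin-coated plate with anti-histone-biotin and anti-DNA-peroxidase. ABTS added for 30 min, A405 read. Output is enrichment factor vs control, mean ± SD of three independent experiments.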

A-431 [4] = assay: Induction of apoptosis in human A431 cells assessed as increase in histone-associated DNA fragments in mononucleosomes at 0.1 uM after 24 hrs by ELISA; type: functional, cell-based
Outline: (§3)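 Cells (2 × 10^4) were incubated for 24 h at 0.1, 0.5 or 1 µM, lysed and centrifuged. Supernatants went onto a streptavidin plate with anti-histone-biotin and anti-DNA-peroxidase for 2 h, followed by ABTS for 30 min and a reading at 405 nm. Nucleosome content was expressed as an enrichment factor, as mean ± SD of three experiments.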

MCF7 [5] = assay: Induction of apoptosis in human MCF7 cells assessed as increase in histone-associated DNA fragments in mononucleosomes at 0.1 uM after 24 hrs by ELISA; type: functional, cell-based; outline: as §3
MDA-MB-231 [6] = assay: Cell cycle arrest in human MDA-MB-231 cells assessed as accumulation of cells at G2/M phase at 0.1 to 1 uM after 24 hrs by propidium iodide staining-based FACS analysis; type: functional
Outline: (§4)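 Cells were seeded at 5 × 10^5 per well in DMEM with 10% FBS and left overnight, then exposed to 0.1, 0.5 or 1 µM for 24 h. DMSO served as the negative control and 50 nM camptothecin as the positive control. Cells were trypsinized, fixed in 70% ethanol for 30 min at 4 °C, stained with 50 µg/mL PI plus 100 µg/mL RNase A for 30 min in the dark, and analysed by flow cytometry. Results are mean ± SD of three experiments, compared by ANOVA with Dunnett's test.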

MCF7 [7] = assay: Induction of apoptosis in human MCF7 cells assessed as increase in histone-associated DNA fragments in oligonucleosomes at 0.1 uM after 24 hrs by ELISA; type: functional, cell-based; outline: as §3
[8] = Inhibition of porcine tubulin polymerization after 1 hr by spectrophotometric analysis; parameters: species or system Sus scrofa
Outline: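 Polymerization was started by shifting from 4 °C to 37 °C, and absorbance was followed at 37 °C for 60 min. The vehicle served as control.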

MCF7 [9] = assay: Cytotoxicity against human MCF7 cells after 48 hrs by MTT assay; type: functional, cell-based; details: MCF7, 48 h; outline: as §1
SK-OV-3 [10] = assay: Induction of apoptosis in human SKOV3 cells assessed as increase in histone-associated DNA fragments in oligonucleosomes at 0.1 uM after 24 hrs by ELISA; type: functional, cell-based; outline: as §3
A-431 [11] = assay: Cell cycle arrest in human A431 cells assessed as accumulation of cells at G2/M phase at 0.1 to 1 uM after 24 hrs by propidium iodide staining-based FACS analysis; type: functional; outline: as §4
MDA-MB-231 [12] = assay: Cytotoxicity against human MDA-MB-231 cells after 48 hrs by MTT assay; type: functional, cell-based; details: MDA-MB-231, 48 h; outline: as §1
MDA-MB-231 [13] = assay: Induction of apoptosis in human MDA-MB-231 cells after 24 hrs by FITC Annexin V/propidium iodide staining-based FACScan flow cytometric analysis; type: functional, cell-based
Outline: (§5)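 After 24 h of compound exposure, 1 × 10^6 cells were labelled with annexin V-FITC and PI for 15 min at 25 °C in the dark. They were read on a FACScan with 488 nm excitation, detecting FITC at 525 nm and PI at 620 nm. Results are mean ± SD of three independent experiments, with Dunnett's test against control.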

Tubulin [14] = assay: Inhibition of tubulin polymerization in human HaCaT cells assessed as perturbation in cytoskeleton structure at 1 uM after 24 hrs by ELISA; type: cell-based
SK-OV-3 [15] = assay: Cell cycle arrest in human SKOV3 cells assessed as accumulation of cells at G2/M phase at 0.1 to 1 uM after 24 hrs by propidium iodide staining-based FACS analysis; type: functional; outline: as §4
HeLa [16] = assay: Induction of apoptosis in human HeLa cells after 24 hrs by FITC Annexin V/propidium iodide staining-based FACScan flow cytometric analysis; type: functional, cell-based; outline: as §5
HaCaT [17] = assay: Induction of apoptosis in human HaCaT cells after 24 hrs by FITC Annexin V/propidium iodide staining-based FACScan flow cytometric analysis; type: cell-based; outline: as §5
SK-OV-3 [18] = assay: Induction of apoptosis in human SKOV3 cells after 24 hrs by FITC Annexin V/propidium iodide staining-based FACScan flow cytometric analysis; type: functional, cell-based; outline: as §5
A-431 [19] = assay: Induction of apoptosis in human A431 cells after 24 hrs by FITC Annexin V/propidium iodide staining-based FACScan flow cytometric analysis; type: functional, cell-based; outline: as §5
HaCaT [20] = assay: Induction of apoptosis in human HaCaT cells assessed as increase in histone-associated DNA fragments in oligonucleosomes at 0.1 uM after 24 hrs by ELISA; type: cell-based; outline: as §2
MCF7 [21] = assay: Cell cycle arrest in human MCF7 cells assessed as accumulation of cells at G2/M phase at 0.1 to 1 uM after 24 hrs by propidium iodide staining-based FACS analysis; type: functional; outline: as §4
HaCaT [22] = assay: Cell cycle arrest in human HaCaT cells assessed as accumulation of cells at G2/M phase at 0.1 to 1 uM after 24 hrs by propidium iodide staining-based FACS analysis; outline: as §4
MDA-MB-231 [23] = assay: Induction of apoptosis in human MDA-MB-231 cells assessed as increase in histone-associated DNA fragments in oligonucleosomes at 0.1 uM after 24 hrs by ELISA; type: functional, cell-based; outline: as §3
A549 = assay: Cytotoxicity against human A549 cells after 48 hrs by MTT assay; type: functional, cell-based; details: A549, 48 h
SK-OV-3 [24] = assay: Cytotoxicity against human SKOV3 cells after 48 hrs by MTT assay; type: functional, cell-based; details: SK-OV-3, 48 h; outline: as §1
HeLa [25] = assay: Induction of apoptosis in human HeLa cells assessed as increase in histone-associated DNA fragments in mononucleosomes at 0.1 uM after 24 hrs by ELISA; type: functional, cell-based; outline: as §3
A-431 [26] = assay: Cytotoxicity against human A431 cells after 48 hrs by MTT assay; type: functional, cell-based; details: A-431, 48 h; outline: as §1
Tubulin [27] = assay: Inhibition of tubulin polymerization in human HaCaT cells assessed as micronuclei formation at 1 uM after 24 hrs by Hoechst 33258/FITC staining-based […]; type: cell-based
Outline: (§6)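 Cells seeded at 12.5 × 10^4 per well and exposed to 1 µM compound for 24 h. Nuclei were stained with Hoechst 33258 (10 µg/mL, 30 min, 37 °C), then fixed in 4% formaldehyde/PBS (15 min, RT). Cells were permeabilized with 1% Triton X-100, blocked with 2% BSA/PBS for 1 h, and incubated with anti-α-tubulin-FITC (1:50) overnight at 4 °C. Imaged by fluorescence microscopy.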

Tubulin [28] = assay: Inhibition of tubulin polymerization in human HaCaT cells assessed as micronuclei formation at 1 uM after 24 hrs by ELISA; type: cell-based
A-431 [29] = assay: Induction of apoptosis in human A431 cells assessed as increase in histone-associated DNA fragments in oligonucleosomes at 0.1 uM after 24 hrs by ELISA; type: functional, cell-based; outline: as §3
MDA-MB-231 [30] = assay: Induction of apoptosis in human MDA-MB-231 cells assessed as increase in histone-associated DNA fragments in mononucleosomes at 0.1 uM after 24 hrs by ELISA; type: functional, cell-based; outline: as §3
SK-OV-3 [31] = assay: Induction of apoptosis in human SKOV3 cells assessed as increase in histone-associated DNA fragments in mononucleosomes at 0.1 uM after 24 hrs by ELISA; type: functional, cell-based; outline: as §3
HaCaT [32] = assay: Cytotoxicity against human HaCaT cells after 48 hrs by MTT assay; type: cell-based; outline: as §1
MCF7 [33] = assay: Induction of apoptosis in human MCF7 cells after 24 hrs by FITC Annexin V/propidium iodide staining-based FACScan flow cytometric analysis; type: functional, cell-based; outline: as §5
HeLa [34] = assay: Induction of apoptosis in human HeLa cells assessed as increase in histone-associated DNA fragments in oligonucleosomes at 0.1 uM after 24 hrs by ELISA; type: functional, cell-based; outline: as §3
Tubulin [35] = assay: Inhibition of tubulin polymerization in human HaCaT cells assessed as perturbation in cytoskeleton structure at 1 uM after 24 hrs by Hoechst 33258/FITC staining-based […]; type: cell-based; outline: as §6

## COc1ccc(/C=C\c2cc(OC)c(OC)c(OC)c2)cc1O [COMBRETASTATIN A4]
HeLa [1]
  IC50: 110 nM
[2]
  IC50: 9 nM
HaCaT [3]
  Activity: Toxic
A-431 [4]
  Activity: Active
MCF7 [5]
  Activity: Active
MDA-MB-231 [6]
  Activity: Active
MCF7 [7]
  Activity: Active
[8]
  IC50: 2720 nM
MCF7 [9]
  IC50: 170 nM
SK-OV-3 [10]
  Activity: Active
A-431 [11]
  Activity: Active
MDA-MB-231 [12]
  IC50: 560 nM
MDA-MB-231 [13]
  Activity: Dose-dependent effect
Tubulin [14]
  inhibition (INH): Active
SK-OV-3 [15]
  Activity: Active
HeLa [16]
  Activity: Dose-dependent effect
HaCaT [17]
  Activity: Dose-dependent effect
SK-OV-3 [18]
  Activity: Dose-dependent effect
A-431 [19]
  Activity: Dose-dependent effect
HaCaT [20]
  Activity: Toxic
MCF7 [21]
  Activity: Active
HaCaT [22]
  Activity: Toxic
MDA-MB-231 [23]
  Activity: Active
A549
  IC50: > 20 µM
SK-OV-3 [24]
  IC50: 380 nM
HeLa [25]
  Activity: Active
A-431 [26]
  IC50: 250 nM
Tubulin [27]
  inhibition (INH): Active
Tubulin [28]
  inhibition (INH): Active
A-431 [29]
  Activity: Active
MDA-MB-231 [30]
  Activity: Active
SK-OV-3 [31]
  Activity: Active
HaCaT [32]
  IC50: 190 nM
MCF7 [33]
  Activity: Dose-dependent effect
HeLa [34]
  Activity: Active
Tubulin [35]
  inhibition (INH): Active
